In ChEMBL document CHEMBL1141929, “(2R)-4-oxo-4-[3-(trifluoromethyl)-5,6-dihydro[1,2,4]triazolo[4,3-a]pyrazin-7(8H)-yl]-1-(2,4,5-trifluorophenyl)butan-2-amine: a potent, orally active dipeptidyl peptidase IV inhibitor for the treatment of type 2 diabetes” (J Med Chem, 2005):

Key:
Dipeptidyl peptidase 4 = Dipeptidyl peptidase 4 (Homo sapiens, UniProt P27487)
Dipeptidyl peptidase 2 = Dipeptidyl peptidase 2 (Homo sapiens, UniProt Q9UHL4); experiment: In vitro inhibitory concentration was measured against quiescent cell proline dipeptidase
[1] = Oral bioavailability in rat; type: ADME, organism-based; conditions: in vivo
Method in brief: (§1)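 Pharmacokinetics in rat, dog and monkey. Dosing was iv 1 mpk and po 2 mpk.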

[2] = Plasma clearance was measured in rat; type: ADME, organism-based; conditions: read-out: Clp
Method in brief: as §1

Dipeptidyl peptidase 9 = Dipeptidyl peptidase 9 (Homo sapiens, UniProt Q86TI2); experiment: In vitro inhibitory concentration was measured against dipeptidylpeptidase 9
Dipeptidyl peptidase 9, sequence (Q86TI2 whole entry): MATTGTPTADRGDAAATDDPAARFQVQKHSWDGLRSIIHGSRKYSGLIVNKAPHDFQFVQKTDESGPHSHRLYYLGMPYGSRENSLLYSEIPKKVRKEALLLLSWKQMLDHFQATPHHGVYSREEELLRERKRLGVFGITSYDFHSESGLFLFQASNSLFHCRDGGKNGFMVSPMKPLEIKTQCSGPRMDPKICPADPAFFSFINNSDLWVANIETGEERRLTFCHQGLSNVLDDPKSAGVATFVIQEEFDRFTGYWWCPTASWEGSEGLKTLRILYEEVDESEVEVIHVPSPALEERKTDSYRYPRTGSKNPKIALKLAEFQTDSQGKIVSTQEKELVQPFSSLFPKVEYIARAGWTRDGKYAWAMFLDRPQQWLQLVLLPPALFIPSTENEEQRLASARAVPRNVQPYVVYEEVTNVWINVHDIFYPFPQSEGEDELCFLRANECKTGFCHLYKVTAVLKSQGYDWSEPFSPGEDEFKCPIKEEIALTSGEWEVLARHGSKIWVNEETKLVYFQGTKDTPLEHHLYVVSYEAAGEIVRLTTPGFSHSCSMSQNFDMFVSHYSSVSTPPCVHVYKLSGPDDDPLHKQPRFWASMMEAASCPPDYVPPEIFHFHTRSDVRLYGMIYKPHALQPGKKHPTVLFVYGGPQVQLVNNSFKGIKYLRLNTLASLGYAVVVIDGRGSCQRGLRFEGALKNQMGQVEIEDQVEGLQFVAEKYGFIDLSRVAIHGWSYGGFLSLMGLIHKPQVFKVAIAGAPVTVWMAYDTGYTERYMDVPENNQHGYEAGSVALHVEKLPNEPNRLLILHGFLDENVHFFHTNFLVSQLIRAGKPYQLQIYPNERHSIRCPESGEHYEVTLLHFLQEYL

[3] = Maximum concentration was measured in plasma of rat upon peroral dose of 2 mpk; type: ADME, organism-based; parameters: dose 2 mpk, route oral; conditions: po, 2 mg/kg
Method in brief: as §1

[4] = Plasma half-life was measured in plasma of rat; type: ADME, cell-free
Method in brief: as §1

[5] = Plasma clearance was measured in dog; type: ADME, organism-based, Canis lupus familiaris; conditions: read-out: Clp
Method in brief: as §1

[6] = Maximum concentration in plasma of rat upon peroral dose of 2 mpk; type: ADME, organism-based; parameters: dose 2 mpk, route oral; conditions: po, 2 mg/kg
Method in brief: as §1

[7] = Plasma half-life was measured in monkey; type: ADME; conditions: cercopithecidae
Method in brief: as §1

[8] = Plasma half-life was measured in dog; type: ADME, cell-free, Canis lupus familiaris
Method in brief: as §1

[9] = Plasma clearance was measured in monkey; type: ADME, organism-based; conditions: cercopithecidae, read-out: Clp
Method in brief: as §1

[10] = Oral bioavailability in dog; type: ADME, organism-based, Canis lupus familiaris; conditions: in vivo
Method in brief: as §1

[11] = Plasma half-life was measured in rat; type: ADME, organism-based
Method in brief: as §1

[12] = Maximum concentration in plasma of dog upon peroral dose of 2 mpk; type: ADME, organism-based, Canis lupus familiaris; parameters: dose 2 mpk, route oral; conditions: po, 2 mg/kg
Method in brief: as §1

[13] = Maximum concentration in plasma of monkey upon peroral dose of 2 mpk; type: ADME, organism-based; parameters: dose 2 mpk, route oral; conditions: cercopithecidae, po, 2 mg/kg
Method in brief: as §1

[14] = Oral bioavailability in monkey; type: ADME, organism-based; conditions: cercopithecidae, in vivo
Method in brief: as §1

[15] = Maximum concentration was measured in plasma of dog upon peroral dose of 2 mpk; type: ADME, organism-based, Canis lupus familiaris; parameters: dose 2 mpk, route oral; conditions: po, 2 mg/kg
Method in brief: as §1

[16] = Maximum concentration was measured in plasma of monkey upon peroral dose of 2 mpk; type: ADME, organism-based; parameters: dose 2 mpk, route oral; conditions: cercopithecidae, po, 2 mg/kg
Method in brief: as §1

Dipeptidyl peptidase 4, sequence (P27487 whole entry): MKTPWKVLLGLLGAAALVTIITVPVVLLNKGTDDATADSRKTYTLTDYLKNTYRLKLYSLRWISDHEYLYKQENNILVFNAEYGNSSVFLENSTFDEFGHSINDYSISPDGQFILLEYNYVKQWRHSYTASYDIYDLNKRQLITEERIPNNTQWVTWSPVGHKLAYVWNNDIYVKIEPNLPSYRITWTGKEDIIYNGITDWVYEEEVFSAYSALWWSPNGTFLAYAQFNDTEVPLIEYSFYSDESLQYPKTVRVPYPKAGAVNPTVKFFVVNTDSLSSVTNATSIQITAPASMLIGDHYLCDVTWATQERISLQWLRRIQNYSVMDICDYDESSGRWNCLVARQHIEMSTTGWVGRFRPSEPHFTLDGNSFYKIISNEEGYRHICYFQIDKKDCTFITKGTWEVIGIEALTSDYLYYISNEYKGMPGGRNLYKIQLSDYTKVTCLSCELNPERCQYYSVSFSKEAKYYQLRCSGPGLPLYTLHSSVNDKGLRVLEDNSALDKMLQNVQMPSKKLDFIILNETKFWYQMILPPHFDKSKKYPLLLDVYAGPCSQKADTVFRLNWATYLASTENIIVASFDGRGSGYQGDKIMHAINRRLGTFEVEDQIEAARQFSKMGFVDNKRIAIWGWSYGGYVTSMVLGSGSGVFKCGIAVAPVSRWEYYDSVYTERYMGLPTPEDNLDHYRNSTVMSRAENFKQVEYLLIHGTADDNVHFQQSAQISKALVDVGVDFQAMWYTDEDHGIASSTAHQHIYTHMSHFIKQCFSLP

Row | SMILES | IC50 (Dipeptidyl peptidase 4) [µM] | IC50 (Dipeptidyl peptidase 2) [µM] | bioavailability [1] [%] | clearance [2] [mL/min/kg] | IC50 (Dipeptidyl peptidase 9) [µM] | Cmax [3] [nM] | half-life [4] [h] | clearance [5] [mL/min/kg] | Cmax [6] [nM] | half-life [7] [h] | half-life [8] [h] | clearance [9] [mL/min/kg] | bioavailability [10] [%] | half-life [11] [h] | Cmax [12] [nM] | Cmax [13] [nM] | bioavailability [14] [%] | Cmax [15] [nM] | Cmax [16] [nM]
1 | N[C@@H](CC(=O)N1CCNCC1)Cc1ccc(F)c(F)c1 | 3.1 |  |  |  |  |  |  |  |  |  |  |  |  |  |  |  |  |  | 
2 | Cl.N[C@@H](CC(=O)N1CCn2c(nnc2C(F)(F)F)C1)Cc1cc(F)ccc1F |  | > 100 | 51 | 43 | > 100 | 190 | 1.6 |  |  |  |  |  |  |  |  |  |  |  | 
3 | N[C@@H](CC(=O)N1CCn2cnnc2C1)Cc1ccc(F)c(F)c1 | 0.455 | > 10 |  |  | > 100 |  |  |  |  |  |  |  |  |  |  |  |  |  | 
4 | CCc1nnc2n1CCN(C(=O)C[C@H](N)Cc1ccc(F)c(F)c1)C2.Cl | 0.231 | 64 | 2 | 45 | > 100 |  |  | 13 | 10 | 1.3 | 2.3 | 26 | 33 | 2.7 | 730 | 12 | 1 |  | 
5 | Cl.N[C@@H](CC(=O)N1CCn2c(nnc2C(F)(F)F)C1)Cc1cc(F)c(F)cc1F |  |  |  |  |  | 330 |  | 6 |  | 3.7 | 4.9 | 28 | 100 | 1.7 |  |  | 68 | 2200 | 330
6 | Cl.N[C@@H](CC(=O)N1CCn2cnnc2C1)Cc1cc(F)c(F)cc1F | 0.068 | > 10 | 3 | 40 | > 100 | 30 |  |  |  |  |  |  |  | 1 |  |  |  |  | 
7 | Cl.N[C@@H](CC(=O)N1CCn2c(nnc2C(F)(F)F)C1)Cc1ccc(F)c(F)c1 |  | 98 | 44 | 51 | > 100 | 140 |  |  |  |  |  |  |  | 1.8 |  |  |  |  | 
8 | Cl.N[C@@H](CC(=O)N1CCn2c(nnc2C(F)(F)C(F)(F)F)C1)Cc1cc(F)c(F)cc1F | 0.071 | 78 | 61 | 58 | > 100 | 160 |  |  |  |  |  |  |  | 2.3 |  |  |  |  | 
9 | Cl.N[C@@H](CC(=O)N1CCn2c(nnc2C(F)(F)C(F)(F)F)C1)Cc1cc(F)ccc1F | 0.103 | > 100 | 1 | 109 | > 100 | 2 |  |  |  |  |  |  |  | 1.5 |  |  |  |  | 
